Measurements published in ChEMBL document CHEMBL1141790, “Sodwanone S, a triterpene from the marine sponge Axinella weltneri” (J Nat Prod, 2005).
Values after ≈ are worked out from the molar mass of the structure shown.

Key:
Format in all cases: functional, cell-based
[1] = Cytotoxicity against human IGROV cells by SRB assay
Outline: (§1)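 Compounds were run across a panel of 13 human tumor cell lines. Potency is expressed as IC50 in μg/mL.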

[2] = Cytotoxicity against human ecteinascidin-743-resistant IGROV cells by SRB assay; outline: as §1
[3] = tested on: SK-BR-3; assay: Cytotoxicity against human SKBR3 cells by SRB assay; outline: as §1
[4] = tested on: SK-MEL-28; assay: Cytotoxicity against human SK-MEL-28 cells by SRB assay; outline: as §1
[5] = tested on: LNCaP; assay: Cytotoxicity against human LNCAP cells by SRB assay; outline: as §1
[6] = tested on: A549; assay: Cytotoxicity against human A549 cells by SRB assay; outline: as §1
[7] = tested on: PANC-1; assay: Cytotoxicity against human PANC1 cells by SRB assay; outline: as §1
[8] = tested on: HT-29; assay: Cytotoxicity against human HT-29 cells by SRB assay; outline: as §1
[9] = tested on: LoVo; assay: Cytotoxicity against human LoVo cells by SRB assay; outline: as §1
[10] = tested on: LoVo; assay: Cytotoxicity against human doxorubicin-resistant LoVo cells by SRB assay; outline: as §1
[11] = tested on: HeLa; assay: Cytotoxicity against human HeLa cells by SRB assay; outline: as §1
[12] = tested on: HeLa; assay: Cytotoxicity against human aplidine-resistant HeLa cells by SRB assay; outline: as §1
[13] = tested on: DU-145; assay: Cytotoxicity against human DU145 cells by SRB assay; outline: as §1

CC1=C(CC[C@@H]2[C@@]3(CC[C@@H]4OC(C)(C)C(=O)CC[C@]42C)CO3)[C@@]2(C)CCC(=O)C(C)(C)C2=C(O)C1=O [SODWANONE G]
IC50 [1]: 5 µg/mL (≈ 10 µM)
IC50 [2]: 2.7 µg/mL (≈ 5.41 µM)
IC50 [3]: > 10 µg/mL
IC50 [4]: > 10 µg/mL
IC50 [5]: 4.3 µg/mL (≈ 8.62 µM)
IC50 [6]: > 10 µg/mL
IC50 [7]: 3.1 µg/mL (≈ 6.22 µM)
IC50 [8]: > 10 µg/mL
IC50 [9]: > 10 µg/mL
IC50 [10]: 2.7 µg/mL (≈ 5.41 µM)
IC50 [11]: 5.4 µg/mL (≈ 10.8 µM)
IC50 [12]: 4.2 µg/mL (≈ 8.42 µM)
IC50 [13]: > 10 µg/mL

C[C@H]1CC[C@@H]2OC(C)(C)[C@@H](O)CC=C2[C@@]1(C)CC[C@H]1[C@]2(C)CCC(=O)C(C)(C)O[C@H]2CC[C@]1(C)O [SODWANONE S]
IC50 [1]: > 10 µg/mL
IC50 [2]: 4.7 µg/mL (≈ 9.58 µM)
IC50 [3]: 3.8 µg/mL (≈ 7.74 µM)
IC50 [4]: 6.5 µg/mL (≈ 13.2 µM)
IC50 [5]: 5 µg/mL (≈ 10.2 µM)
IC50 [6]: > 10 µg/mL
IC50 [7]: 4.1 µg/mL (≈ 8.35 µM)
IC50 [8]: > 10 µg/mL
IC50 [9]: 6.9 µg/mL (≈ 14.1 µM)
IC50 [10]: 3.3 µg/mL (≈ 6.72 µM)
IC50 [11]: > 10 µg/mL
IC50 [12]: > 10 µg/mL
IC50 [13]: > 10 µg/mL

CC1=C(CC[C@H]2[C@]3(C)CCC(=O)C(C)(C)O[C@H]3CC[C@]2(C)O)[C@@]2(C)CCC(=O)C(C)(C)C2=C(O)C1=O [SODWANONE A]
IC50 [1]: 1.7 µg/mL (≈ 3.4 µM)
IC50 [2]: 0.068 µg/mL (≈ 0.136 µM)
IC50 [3]: > 10 µg/mL
IC50 [4]: 7.5 µg/mL (≈ 15 µM)
IC50 [5]: 3.8 µg/mL (≈ 7.59 µM)
IC50 [6]: 3.5 µg/mL (≈ 6.99 µM)
IC50 [7]: 0.7 µg/mL (≈ 1.4 µM)
IC50 [8]: > 10 µg/mL
IC50 [9]: 8.5 µg/mL (≈ 17 µM)
IC50 [10]: 0.3 µg/mL (≈ 0.599 µM)
IC50 [11]: 2.1 µg/mL (≈ 4.19 µM)
IC50 [12]: 2.9 µg/mL (≈ 5.79 µM)
IC50 [13]: 1.8 µg/mL (≈ 3.6 µM)
